This passage reports Activity results from ChEMBL document CHEMBL1141783, “Neuroprotective and antioxidant activity of compounds from the aerial parts of Dioscorea opposita” (2005).

The subject of experiment [1] is Brain. Description: Antioxidant activity in rat brain assessed as malondialdehyde level at 217 uM by thiobarbituric acid method. The class given is functional. In outline: (§1)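 Rat brain MDA was measured by the thiobarbituric acid method, following a previously published protocol. Each compound was tested at three final concentrations. Freshly prepared vitamin C served as the positive control.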

Experiment [2] relates to Brain. Description: Antioxidant activity in rat brain assessed as malondialdehyde level at 21.7 uM by thiobarbituric acid method. The experiment is classed as functional. In outline:
as §1

Experiment [3] can be described thus: Neuroprotective activity in Swiss-Webster mouse neocortical cells with oxygen and glucose deprivation assessed as decrease in lactic dehydrogenase leakage at 21.7 uM. The experiment is classed as functional. Also on record: scale not given: the % may be the effect or the level left. In outline:
(§2)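 Cultured neocortical cells were exposed to OGD with compound at one of three final concentrations; controls received the same volume of glucose-free Earle's buffer instead. For OGD, the chamber was flushed with 95% N2/5% CO2 for 10 min, sealed, and kept at 37 °C for 25 min, followed by 30 min under normal conditions. The treatment was repeated twice, and cells were held 6 h at 37 °C after the last one. LDH was measured in medium and in freeze-thaw lysate. Leakage = extracellular/(extracellular+intracellular) ×100%.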

Experiment [4] has as its system Brain. In words: Antioxidant activity in rat brain assessed as malondialdehyde level at 2.17 uM by thiobarbituric acid method. The experiment is classed as functional. In short, it runs like this:
as §1

The subject of experiment [5] is Plasma. In words: Antioxidant activity in New Zealand White rabbit plasma assessed as increase in conjugated diene formation at 2.17 uM by thiobarbituric acid method. The class given is functional, Oryctolagus cuniculus. In short, it runs like this:
(§3)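 LDL was isolated from New Zealand White rabbit plasma, and its susceptibility to oxidation was measured by a previously published method. Each compound was tested at three final concentrations. Freshly prepared vitamin C served as the positive control.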

Experiment [6] can be described thus: Neuroprotective activity in Swiss-Webster mouse neocortical cells with oxygen and glucose deprivation assessed as decrease in lactic dehydrogenase leakage at 2.17 uM. The experiment is classed as functional. Also on record: scale not given: the % may be the effect or the level left. In outline: as §2
The subject of experiment [7] is Plasma. In words: Antioxidant activity in New Zealand White rabbit plasma assessed as increase in conjugated diene formation at 217 uM by thiobarbituric acid method. The experiment is classed as functional, Oryctolagus cuniculus. In short, it runs like this:
as §3

Experiment [8] relates to Plasma. In words: Antioxidant activity in New Zealand White rabbit plasma assessed as increase in conjugated diene formation at 21.7 uM by thiobarbituric acid method. The experiment is classed as functional, Oryctolagus cuniculus. In short, it runs like this: as §3
Experiment [9] is described as follows: Neuroprotective activity in Swiss-Webster mouse neocortical cells with oxygen and glucose deprivation assessed as decrease in lactic dehydrogenase leakage at 217 uM. The class given is functional. Also on record: scale not given: the % may be the effect or the level left. In outline:
as §2

Experiment [10] deals with Plasma. In words: Antioxidant activity in New Zealand White rabbit plasma assessed as increase in conjugated diene formation at 370 uM by thiobarbituric acid method. The experiment is classed as functional, Oryctolagus cuniculus. In short, it runs like this:
as §3

A short description of experiment [11]: Neuroprotective activity in Swiss-Webster mouse neocortical cells with oxygen and glucose deprivation assessed as decrease in lactic dehydrogenase leakage at 3.70 uM. The class given is functional. Also on record: scale not given: the % may be the effect or the level left. In short, it runs like this:
as §2

The nature of experiment [12]: Neuroprotective activity in Swiss-Webster mouse neocortical cells with oxygen and glucose deprivation assessed as decrease in lactic dehydrogenase leakage at 37 uM. The experiment is classed as functional. Also on record: scale not given: the % may be the effect or the level left. In short, it runs like this:
as §2

In experiment [13] the test system is Plasma. In words: Antioxidant activity in New Zealand White rabbit plasma assessed as increase in conjugated diene formation at 3.70 uM by thiobarbituric acid method. The experiment is classed as functional, Oryctolagus cuniculus. In outline: as §3
Experiment [14] deals with Plasma. Description: Antioxidant activity in New Zealand White rabbit plasma assessed as increase in conjugated diene formation at 37 uM by thiobarbituric acid method. The experiment is classed as functional, Oryctolagus cuniculus. In outline:
as §3

In experiment [15] the test system is Brain. In words: Antioxidant activity in rat brain assessed as malondialdehyde level at 370 uM by thiobarbituric acid method. The experiment is classed as functional. In short, it runs like this: as §1
A short description of experiment [16]: Neuroprotective activity in Swiss-Webster mouse neocortical cells with oxygen and glucose deprivation assessed as decrease in lactic dehydrogenase leakage at 370 uM. The class given is functional. Also on record: scale not given: the % may be the effect or the level left. In outline: as §2
The test system of experiment [17] is Brain. Description: Antioxidant activity in rat brain assessed as malondialdehyde level at 37 uM by thiobarbituric acid method. The class given is functional. In short, it runs like this: as §1
Experiment [18] deals with Brain. In words: Antioxidant activity in rat brain assessed as malondialdehyde level at 3.70 uM by thiobarbituric acid method. The experiment is classed as functional. In short, it runs like this: as §1
Experiment [19] deals with Plasma. Description: Antioxidant activity in New Zealand White rabbit plasma assessed as increase in conjugated diene formation at 568 uM by thiobarbituric acid method. The experiment is classed as functional, Oryctolagus cuniculus. In short, it runs like this:
as §3

The subject of experiment [20] is Brain. In words: Antioxidant activity in rat brain assessed as malondialdehyde level at 568 uM by thiobarbituric acid method. The class given is functional. In outline:
as §1

With `COc1cc(-c2cc(=O)c3c(O)cc(O[C@@H]4O[C@H](CO)[C@@H](O)[C@H](O)[C@H]4O)cc3o2)ccc1O`, the Activity in experiment [1] is 0.95 nmol/mg protein; in experiment [2], 1.19 nmol/mg protein; in experiment [3] it was 22.51%; in [4], 1.37 nmol/mg protein; in experiment [5], 62.24%; in experiment [6], 27.35%. Besides, the values for the Activity in experiment [7], in experiment [8] and in experiment [9] were 11.52%, 66.21% and 21.99%, respectively.
Consider `COC1=CC(=O)c2c(ccc3cc(O)c(O)cc23)C1=O`, for which the Activity in experiment [10] is 95.09%; in [11], 38.3%; in [12], 41.09%; in experiment [13] it was 67.46%; in experiment [14] it was 112.97%; in [15], 1.23 nmol/mg protein. For the same compound, the Activity in experiment [16] is 36.58%; in experiment [17], 1.43 nmol/mg protein; in experiment [18], 1.52 nmol/mg protein.
Turning to `COc1cc(-c2cc(=O)c3c(O)cc(O)cc3o2)ccc1O[C@@H]1O[C@H](CO)[C@@H](O)[C@H](O)[C@H]1O`, the Activity was 1.16 nmol/mg protein in [1]; 1.43 nmol/mg protein in experiment [2]; 22.74% in [3]; 1.46 nmol/mg protein in experiment [4]; 51.62% in [5]; 25.52% in experiment [6]. Also, the values for the Activity in [7], in experiment [8] and in [9] were 0.32%, 30.16% and 21.14%, respectively.
As to `O=C1O[C@H]([C@@H](O)CO)C(O)=C1O` [ASCORBIC ACID], the Activity worked out at 0.17% in [19] and 1.35 nmol/mg in [20].
